ChEMBL document CHEMBL5724801, “EUbOPEN Chemogenomics Library - Multiplex” (2024)
Where “and” joins values, the source holds several entries; their conditions need not be identical. Equal values may be shown once.

Test system: Fibroblast
Assay: Multiplex assay against human fibroblast
Assay type: toxicity, cell-based
Method in brief: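 Hoechst33342, BioTracker Green Microtubule Cytoskeleton Dye, MitoTracker Red and Annexin V Alexa Fluor 680 were added to live cells at seeding, and imaging on a CQ1 microscope at 37°C and 5% CO2 followed compound addition. Gating by CellPathfinder machine learning separated cells into Hoechst high-intensity objects or normal cells, then normal cells into healthy, pyknosed or fragmented nuclei, then pyknosed cells into mitotic or apoptotic. Per cents of healthy-nucleus cells are reported for the tubulin, mitochondrial-mass and membrane-permeability phenotypes.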

[1] = 12 h, 1 µM, compound concentration 1 uM
[2] = 12 h, 10 µM, compound concentration 10 uM
[3] = 24 h, 1 µM, compound concentration 1 uM
[4] = 24 h, 10 µM, compound concentration 10 uM
[5] = 48 h, 1 µM, compound concentration 1 uM
[6] = 48 h, 10 µM, compound concentration 10 uM

CN1CCC(C(=O)c2cccc(NC(=O)c3c(F)cc(F)cc3F)n2)CC1
Population Apoptotic (%) [1]: 28% and 40% | Population Fragmented Nuclei (%) [1]: 16% and 28% | Population Healthy Nuclei (%) [1]: 64% and 53% | Population Hoechst High Intensity Objects (%) [1]: 3% and 2% | Population Membrane Permeable-Phenotype (%) [1]: 1% and 5% | Population Mitochondria Different-Phenotype (%) [1]: 4% and 10% | Population Mitotic Cells (%) [1]: 71% and 60% | Population Normal (%) [1]: 96% and 97% | Population Pyknosed Nuclei (%) [1]: 18% | Population Tubulin-Different-Phenotype (%) [1]: 28% and 43% | Total Cell Count [1]: 153 and 142 | Population Apoptotic (%) [2]: 32% and 36% | Population Fragmented Nuclei (%) [2]: 12% and 23% | Population Healthy Nuclei (%) [2]: 74% and 54% | Population Hoechst High Intensity Objects (%) [2]: 4% | Population Membrane Permeable-Phenotype (%) [2]: 1% and 6% | Population Mitochondria Different-Phenotype (%) [2]: 7% and 6% | Population Mitotic Cells (%) [2]: 67% and 63% | Population Normal (%) [2]: 95% | Population Pyknosed Nuclei (%) [2]: 13% and 22% | Population Tubulin-Different-Phenotype (%) [2]: 42% and 63% | Total Cell Count [2]: 266 and 142 | Population Apoptotic (%) [3]: 45% and 40% | Population Fragmented Nuclei (%) [3]: 12% and 34% | Population Healthy Nuclei (%) [3]: 74% and 43% | Population Hoechst High Intensity Objects (%) [3]: 1% | Population Membrane Permeable-Phenotype (%) [3]: 0% and 6% | Population Mitochondria Different-Phenotype (%) [3]: 2% and 10% | Population Mitotic Cells (%) [3]: 55% and 59% | Population Normal (%) [3]: 98% | Population Pyknosed Nuclei (%) [3]: 12% and 21% | Population Tubulin-Different-Phenotype (%) [3]: 21% and 45% | Total Cell Count [3]: 156 and 148 | Population Apoptotic (%) [4]: 54% and 37% | Population Fragmented Nuclei (%) [4]: 13% and 30% | Population Healthy Nuclei (%) [4]: 71% and 50% | Population Hoechst High Intensity Objects (%) [4]: 3% and 2% | Population Membrane Permeable-Phenotype (%) [4]: 0% and 5% | Population Mitochondria Different-Phenotype (%) [4]: 6% and 8% | Population Mitotic Cells (%) [4]: 45% and 62% | Population Normal (%) [4]: 96% and 97% | Population Pyknosed Nuclei (%) [4]: 14% and 19% | Population Tubulin-Different-Phenotype (%) [4]: 37% and 65% | Total Cell Count [4]: 258 and 153 | Population Apoptotic (%) [5]: 71% and 56% | Population Fragmented Nuclei (%) [5]: 16% and 42% | Population Healthy Nuclei (%) [5]: 74% and 46% | Population Hoechst High Intensity Objects (%) [5]: 3% and 2% | Population Membrane Permeable-Phenotype (%) [5]: 0% and 5% | Population Mitochondria Different-Phenotype (%) [5]: 1% and 5% | Population Mitotic Cells (%) [5]: 28% and 43% | Population Normal (%) [5]: 96% and 97% | Population Pyknosed Nuclei (%) [5]: 8% and 10% | Population Tubulin-Different-Phenotype (%) [5]: 25% and 67% | Total Cell Count [5]: 164 and 156 | Population Apoptotic (%) [6]: 71% and 54% | Population Fragmented Nuclei (%) [6]: 17% and 36% | Population Healthy Nuclei (%) [6]: 71% and 55% | Population Hoechst High Intensity Objects (%) [6]: 5% and 3% | Population Membrane Permeable-Phenotype (%) [6]: 0% and 3% | Population Mitochondria Different-Phenotype (%) [6]: 7% and 3% | Population Mitotic Cells (%) [6]: 28% and 45% | Population Normal (%) [6]: 94% and 96% | Population Pyknosed Nuclei (%) [6]: 10% and 7% | Population Tubulin-Different-Phenotype (%) [6]: 40% and 69% | Total Cell Count [6]: 272 and 152

COc1c(C)cc(NC(=O)c2nn(Cc3ccc(F)cc3)c3c2CN(C(=O)c2ccc[nH]2)C[C@]3(C)C(N)=O)cc1C
Population Apoptotic (%) [1]: 42% and 46% | Population Fragmented Nuclei (%) [1]: 21% and 16% | Population Healthy Nuclei (%) [1]: 58% and 51% | Population Hoechst High Intensity Objects (%) [1]: 2% and 3% | Population Membrane Permeable-Phenotype (%) [1]: 1% and 6% | Population Mitochondria Different-Phenotype (%) [1]: 18% and 11% | Population Mitotic Cells (%) [1]: 57% and 53% | Population Normal (%) [1]: 97% and 96% | Population Pyknosed Nuclei (%) [1]: 20% and 31% | Population Tubulin-Different-Phenotype (%) [1]: 64% and 72% | Total Cell Count [1]: 95 and 86 | Population Apoptotic (%) [2]: 47% and 52% | Population Fragmented Nuclei (%) [2]: 12% and 29% | Population Healthy Nuclei (%) [2]: 58% and 38% | Population Hoechst High Intensity Objects (%) [2]: 1% and 2% | Population Membrane Permeable-Phenotype (%) [2]: 0% and 6% | Population Mitochondria Different-Phenotype (%) [2]: 25% and 30% | Population Mitotic Cells (%) [2]: 52% and 47% | Population Normal (%) [2]: 98% and 97% | Population Pyknosed Nuclei (%) [2]: 29% and 32% | Population Tubulin-Different-Phenotype (%) [2]: 90% | Total Cell Count [2]: 166 and 115 | Population Apoptotic (%) [3]: 66% and 48% | Population Fragmented Nuclei (%) [3]: 25% and 31% | Population Healthy Nuclei (%) [3]: 61% and 38% | Population Hoechst High Intensity Objects (%) [3]: 3% and 6% | Population Membrane Permeable-Phenotype (%) [3]: 1% and 8% | Population Mitochondria Different-Phenotype (%) [3]: 17% | Population Mitotic Cells (%) [3]: 33% and 51% | Population Normal (%) [3]: 96% and 93% | Population Pyknosed Nuclei (%) [3]: 12% and 30% | Population Tubulin-Different-Phenotype (%) [3]: 45% and 67% | Total Cell Count [3]: 96 and 95 | Population Apoptotic (%) [4]: 65% and 43% | Population Fragmented Nuclei (%) [4]: 14% and 30% | Population Healthy Nuclei (%) [4]: 64% and 47% | Population Hoechst High Intensity Objects (%) [4]: 3% and 4% | Population Membrane Permeable-Phenotype (%) [4]: 0% and 8% | Population Mitochondria Different-Phenotype (%) [4]: 47% and 26% | Population Mitotic Cells (%) [4]: 34% and 56% | Population Normal (%) [4]: 96% and 95% | Population Pyknosed Nuclei (%) [4]: 20% and 21% | Population Tubulin-Different-Phenotype (%) [4]: 90% and 82% | Total Cell Count [4]: 159 and 110 | Population Apoptotic (%) [5]: 87% and 70% | Population Fragmented Nuclei (%) [5]: 29% and 34% | Population Healthy Nuclei (%) [5]: 61% and 45% | Population Hoechst High Intensity Objects (%) [5]: 7% and 5% | Population Membrane Permeable-Phenotype (%) [5]: 0% and 10% | Population Mitochondria Different-Phenotype (%) [5]: 10% | Population Mitotic Cells (%) [5]: 12% and 29% | Population Normal (%) [5]: 92% and 94% | Population Pyknosed Nuclei (%) [5]: 8% and 19% | Population Tubulin-Different-Phenotype (%) [5]: 45% and 69% | Total Cell Count [5]: 99 and 91 | Population Apoptotic (%) [6]: 60% and 77% | Population Fragmented Nuclei (%) [6]: 22% and 41% | Population Healthy Nuclei (%) [6]: 60% and 51% | Population Hoechst High Intensity Objects (%) [6]: 4% and 2% | Population Membrane Permeable-Phenotype (%) [6]: 0% and 3% | Population Mitotic Cells (%) [6]: 39% and 22% | Population Normal (%) [6]: 95% and 97% | Population Pyknosed Nuclei (%) [6]: 17% and 7% | Population Tubulin-Different-Phenotype (%) [6]: 92% and 75% | Total Cell Count [6]: 166 and 122
